Experimental data from ChEMBL document CHEMBL4396878, “Mechanisms of Specific versus Nonspecific Interactions of Aggregation-Prone Inhibitors and Attenuators” (J Med Chem, 2019).
Activity calls are given as the source filed them. No cut-off for these calls is given here.

Assays:
[1] = Aggregation property of the compound assessed as change in peak intensity by measuring concentration at which peak intensities deviated from the linear correlation by 1H-NMR analysis; type: physicochemical
Outline: (§1)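 Line widths, chemical shifts and peak intensities tracked; CAC taken as the concentration where intensities deviate from linear dependence, or, for line width, the minimal concentration that increases peak width.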

[2] = target: T1, Rap guanine nucleotide exchange factor 3 (Homo sapiens) (UniProt O95398); test: Binding affinity to human EPAC1 cAMP binding domain (149 to 318 residues) assessed as increase in peak intensity at 100 uM in presence of human serum albumin by [15N-1H]HSQC spectroscopic analysis relative to control
T1 sequence (whole entry): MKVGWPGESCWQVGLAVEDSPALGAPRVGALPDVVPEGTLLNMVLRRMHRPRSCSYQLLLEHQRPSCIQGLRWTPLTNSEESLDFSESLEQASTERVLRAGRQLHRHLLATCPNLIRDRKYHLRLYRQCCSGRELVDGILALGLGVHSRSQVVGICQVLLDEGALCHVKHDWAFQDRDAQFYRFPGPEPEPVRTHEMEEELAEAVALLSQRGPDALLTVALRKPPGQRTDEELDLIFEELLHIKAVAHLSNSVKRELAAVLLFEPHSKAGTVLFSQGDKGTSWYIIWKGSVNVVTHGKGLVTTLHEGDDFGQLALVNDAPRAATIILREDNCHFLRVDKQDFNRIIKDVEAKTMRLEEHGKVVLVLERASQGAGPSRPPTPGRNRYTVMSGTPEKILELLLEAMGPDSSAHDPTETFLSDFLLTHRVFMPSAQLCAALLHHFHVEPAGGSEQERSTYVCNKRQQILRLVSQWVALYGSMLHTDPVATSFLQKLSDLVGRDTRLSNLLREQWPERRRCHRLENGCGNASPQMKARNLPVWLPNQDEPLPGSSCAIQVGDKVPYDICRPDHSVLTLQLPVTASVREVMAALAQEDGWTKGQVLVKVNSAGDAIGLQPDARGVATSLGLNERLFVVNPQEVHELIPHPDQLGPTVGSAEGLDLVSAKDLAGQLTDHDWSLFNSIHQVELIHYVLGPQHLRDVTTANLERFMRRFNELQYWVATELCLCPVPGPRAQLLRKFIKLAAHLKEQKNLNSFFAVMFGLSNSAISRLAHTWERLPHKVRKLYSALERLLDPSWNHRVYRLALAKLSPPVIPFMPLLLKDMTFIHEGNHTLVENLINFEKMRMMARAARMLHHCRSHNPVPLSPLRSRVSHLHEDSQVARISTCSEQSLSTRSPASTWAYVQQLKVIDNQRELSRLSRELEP

Albumin [3] = target: T2, Albumin (Homo sapiens, UniProt P02768); test: Binding affinity to human serum albumin assessed as inhibition of compound aggregation at 500 uM by surface plasmon resonance analysis
[4] = Binding affinity to Triton-X 100 assessed as change in chemical shift at 100 uM by 1H-NMR spectra analysis
[5] = Binding affinity to Triton-X 100 assessed as inter-molecular saturation transfer at 100 uM at 6.61 ppm by STD spectra analysis
Outline: (§2)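 STD NMR, saturation by a train of 40 Gaussian pulses of 50 ms each; selective on-resonance irradiation at the stated ppm (TX at 7.48 ppm), off-resonance at 30 ppm, interleaved and subtracted by phase cycling. 32K points, 16 ppm width centred at 4.7 ppm, 256 scans, 16 dummy scans, 0.1 s recycle delay (~15 min); 3 Hz exponential line broadening.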

Albumin [6] = target: T2, Albumin; test: Binding affinity to human serum albumin assessed as inhibition of compound aggregation at 200 to 500 uM by dynamic light scattering analysis
Outline: (§3)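 Dynamic light scattering in NMR buffer, samples filtered through 0.22 μm and centrifuged 5 min at 13 500 rpm before measurement. Autocorrelation accumulated 150 s at a 173° scattering angle, in replicates of 3–5, with water viscosity used in analysis; intensity or volume size distributions reported.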

[7] = Aggregation property of the compound assessed as change in saturation transfer at 100 uM irradiated at 6.61 ppm by STD NMR spectra analysis; type: physicochemical; outline: as §2
[8] = Binding affinity to Triton-X 100 assessed as inter-molecular cross relaxation at 100 uM by NOESY spectra analysis
Outline: (§4)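 2D NOESY and ROESY of 100 μM ESI with 0.025% Triton X-100 or 500 μM ESI with 0.05% Triton X-100; 2K × 512 complex points, 12 ppm spectral width centred at 4.7 ppm, intra- and intermolecular cross-peaks mapped.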

[9] = target: T1, Rap guanine nucleotide exchange factor 3 (Homo sapiens); test: Binding affinity to human EPAC1 cAMP binding domain (149 to 318 residues) at 100 uM in presence of triton X-100 by [15N-1H]HSQC spectroscopic analysis
Albumin [10] = target: T2, Albumin; test: Binding affinity to human serum albumin assessed as inhibition of compound aggregation at 250 uM by surface plasmon resonance analysis
Outline: (§5)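 SPR on a nonfunctionalized gold nanoparticle sensor; samples in NMR buffer with DMSO at 1.25%, injected at 33 μL/min alongside matched DMSO controls (with HSA where present, 25 μM), in duplicate. Surface regenerated only after HSA-containing injections.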

[11] = target: T1, Rap guanine nucleotide exchange factor 3 (Homo sapiens); test: Binding affinity to human EPAC1 cAMP binding domain (149 to 318 residues) at 200 to 300 uM in presence of triton X-100 using aggregate form of compound by [15N-1H]HSQC spectroscopic analysis
[12] = target: T1, Rap guanine nucleotide exchange factor 3 (Homo sapiens); test: Binding affinity to human EPAC1 cAMP binding domain (149 to 318 residues) assessed as intensity loss using aggregate form of compound by [15N-1H]HSQC spectroscopic analysis
[13] = Binding affinity to Triton-X 100 assessed as line broadening at 100 uM by 1H-NMR spectra analysis
[14] = Aggregation property of the compound in NMR buffer at 250 uM by surface plasmon resonance analysis; type: physicochemical; outline: as §5
[15] = target: T1, Rap guanine nucleotide exchange factor 3 (Homo sapiens); test: Binding affinity to human EPAC1 cAMP binding domain (149 to 318 residues) assessed as change in chemical shift at 50 to 250 uM using aggregate form of compound by [15N-1H]HSQC spectroscopic analysis
[16] = Aggregation property of the compound assessed as change in chemical shift by 1H-NMR analysis; type: physicochemical; outline: as §1
[17] = Binding affinity to Triton-X 100 assessed as intra-molecular cross relaxation at 100 uM by NOESY spectra analysis; outline: as §4
[18] = Aggregation property of the compound in NMR buffer assessed as micellar morphology at 200 uM by uranyl acetate staining-based transmission electron microscopic analysis; type: physicochemical
[19] = target: T1, Rap guanine nucleotide exchange factor 3 (Homo sapiens); test: Binding affinity to human EPAC1 cAMP binding domain (149 to 318 residues) assessed as increase in peak intensity in presence of human serum albumin by [15N-1H]HSQC spectroscopic analysis relative to control
[20] = Binding affinity to Triton-X 100 assessed as aggregate formation at 1:2 ratio of Triton-X 100 to compound by dynamic light scattering analysis; outline: as §3

T2 sequence (P02768 whole entry): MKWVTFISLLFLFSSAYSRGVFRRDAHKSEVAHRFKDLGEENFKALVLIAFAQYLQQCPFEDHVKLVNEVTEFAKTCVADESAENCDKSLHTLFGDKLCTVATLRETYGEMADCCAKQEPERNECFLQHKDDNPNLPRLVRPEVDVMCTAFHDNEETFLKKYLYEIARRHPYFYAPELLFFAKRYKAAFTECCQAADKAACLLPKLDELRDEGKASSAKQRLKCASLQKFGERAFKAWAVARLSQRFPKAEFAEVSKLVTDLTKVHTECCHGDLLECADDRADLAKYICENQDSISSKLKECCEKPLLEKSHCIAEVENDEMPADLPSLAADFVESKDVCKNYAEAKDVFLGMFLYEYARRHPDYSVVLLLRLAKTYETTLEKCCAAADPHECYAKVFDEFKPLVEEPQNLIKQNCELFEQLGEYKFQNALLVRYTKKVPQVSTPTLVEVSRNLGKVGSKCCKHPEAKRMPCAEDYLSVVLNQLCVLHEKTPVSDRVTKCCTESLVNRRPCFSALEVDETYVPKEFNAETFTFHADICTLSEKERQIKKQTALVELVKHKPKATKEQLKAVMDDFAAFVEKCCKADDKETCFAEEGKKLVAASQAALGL

In the case of CC(C)(C)c1cc(C(=O)/C(C#N)=N/Nc2cccc(Cl)c2)no1, the Activity [1] is reported as 150 µM, the Activity [2] is reported as 44% and the “inhibition (INH)” value (Albumin [3]) is reported as “Not Active”. For the same compound, the Activity [4] was “Active”, the Activity [5] was “Active” and the “inhibition (INH)” value (Albumin [6]) was “Active”. For the same compound, the Activity [7] was “Not Active”, the Activity [8] was “Active” and the Activity [9] was “Active”. For the same compound, the “inhibition (INH)” value (Albumin [10]) was “Active”, the Activity [11] was “Active” and the Activity [12] was “Active”. The Activity [13] was “Active”, the Activity [14] was “Active” and the Activity [15] was “Active”. For the same compound, the Activity [16] was “Not Active”, the Activity [17] was “Active” and the Activity [18] was “Active”. The Activity [19] was 30 to 40% and the Activity [20] was “Active”.
